Data on 13 compounds can be found in PubChem BioAssay.

The source made the active and inactive calls.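 The calls were made as follows, unless noted: active = fluorescence slope after compound addition differing from the mean of all tested samples at 99.7% confidence, mostly higher but some lower; inactive = the rest.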

A short description of test [1]: inhibitors of TNFa-induced NFkB p65 translocation, primary screen, imaging, HUVEC, MLSMR starter and 10KST1 sets (AID 438;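 active = inhibition above 20% together with a positive visual image hit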;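 also: compound added about 3h40 before a 20 min TNFalpha stimulation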;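 as to inhibition: signal is the nuclear over cytoplasmic p65 intensity ratio per well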). The conditions noted are these: HUVEC TNFa-induced p65 nuclear translocation; cell count: measured here: nuclei count (cytotoxicity indicator), at 2.08 µM; inhibition: at 2 µM, stronger effect = higher value, 0% TNFa-plus-vehicle, 100% no-TNFa wells.
Test [2] is described as follows: endothelial E-selectin expression blockers – imaging, HUVEC, immunofluorescence, MLSMR starter and 10KST1 sets, primary screen (AID 487;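 active = visually confirmed hit in the image check and inhibition above 20%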;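 as to inhibition: signal is fraction of cell area covered by stained E-selectin grains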;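 as to nuclei count: 100% = median nuclei count of all wells on the same plate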). The conditions noted are these: HUVEC TNFalpha-induced E-selectin immunofluorescence imaging, at 2 µM; inhibition: stronger effect = higher value; nuclei count: measured here: cell number, toxicity.
The nature of test [3]: Primary imaging screen for DUSP6 inhibitors that restore phospho-Erk in transfected HeLa cells, chemical complementation (AID 609;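 active = compounds giving at least 50% inhibition in the cell-based MKP-3 phosphatase rescue imaging test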;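 as to inhibition: phospho-Erk level distribution per well compared with pooled transfected vehicle control wells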). The conditions noted are these: HeLa MKP-3 transfected, phospho-Erk imaging KS statistic, at 10 µM, cells stimulated with TPA for 15 min.
In test [4] the target is Dual specificity protein phosphatase 6 (Homo sapiens) (UniProt Q16828). The test is described as above. To be noted: HeLa MKP-3 transfected, phospho-Erk imaging KS statistic; at 10 µM; stronger effect = higher value; cells stimulated with TPA for 15 min.
Test [5] deals with Voltage-gated potassium channel subunit beta-2 (Rattus norvegicus) (UniProt P62483). As to the kind of experiment: inhibitors of rat Kvbeta2 reductase activity – biochemical, NADPH fluorescence, primary screen (AID 622;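 active = fluorescence slope higher than the sample average by over 3 SD, cut at about -0.22 in these data, passing the limit was not always enough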;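 also: slope of raw intensity against log time taken from 70 to 1610 s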). To be noted: recombinant KvBeta, 4-cyanobenzaldehyde reduction, at 10 µM, stronger effect = higher value.
Test [6] shares this target. As to the kind of experiment: enhancers of rat Kvbeta2 NADPH turnover – biochemical, NADPH fluorescence, primary screen (AID 623;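 active = NADPH fluorescence slope more negative than the mean of all samples by about 3 SD, 99.7% confidence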;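 also: fluorescence intensity change per second fitted from 20 to 320 s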). To be noted: Recombinant KvBeta, NADPH fluorescence decrease slope, 10 min; at 10 µM; stronger effect = lower value.
Test [7] deals with Muscarinic acetylcholine receptor M4 (Homo sapiens) (UniProt P08173). As to the kind of experiment: M4-linked GIRK flux change, two-sided – cell-based, HEK293 M4/GIRK, thallium flux, BTC-AM, M4 allosteric agonist project, primary screen (AID 625).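 Also: thallium influx through GIRK channels coupled to M4 in HEK293 cells with BTC-AM dye.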 The conditions noted are these: at 10 µM, actives lie on both sides. In short, it runs like this:
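Material: HEK293 cells with M4 receptor and GIRK channels; Times: cells overnight at 37 °C, BTC-AM loading 1 h, reads 2 min total; Technique: kinetic BTC-AM fluorescence sampled at 1 Hz, 10 s pre-addition baseline; Read-out basis: slope over 15–24 s of trace normalized to starting intensity; Controls: carbachol positive, DMSO negative.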

A short description of test [8]: inhibitors of larval lipid processing in zebrafish, primary screen, whole organism, PED6 fluorescence, gall bladder and intestine (AID 686;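 active = a full or partial loss of lipid-probe fluorescence in the fish gall bladder, intestine or both, judged by eye; inactive = no fluorescence loss, or compound toxic to the fish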;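 also: larvae 5 to 7 days old with five fish per well; signal comes from phospholipase A2 cleavage of quenched PED6 carried via bile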). The conditions noted are these: Zebrafish larvae PED6 lipid processing, fluorescence scoring; screened at 20 µM (by protocol). In short, it runs like this: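 Incubation: overnight exposure of larvae to compound plus PED6 / Test system: live zebrafish larvae aged 5-7 days, whole organism / Amount: 5 larvae per well / Read-out basis: visual per-well fluorescence inhibition score / Signal: visual fluorescence microscopy scoring of gall bladder, gut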

Test [9] can be described thus: loss of swimming-algae plug formation – whole organism, Chlamydomonas reinhardtii, WT vs cilia-less mutant, absorbance, 96-well, primary screen (AID 463189;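 active = inhibition at or above 50% relative to wild type and mutant plate controls; inactive = inhibition below 50%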;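 also: 0% = wild type cc124 cells in DMSO and 100% = ciliumless bld1 mutant cells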). The conditions noted are these: Chlamydomonas reinhardtii gravitaxis, OD600 absorbance, 2 days; at 10 µM; stronger effect = higher value.
Setting [10] is: measured here: cell density z-score.
Where [11] appears, read: measured here: nuclear c-Myc green intensity z-score.
Setting [12] is: measured here: nuclear pErk red intensity z-score, stronger effect = higher value.

Voltage-gated potassium channel subunit beta-2 (Rattus norvegicus), sequence (P62483 whole entry, looked up): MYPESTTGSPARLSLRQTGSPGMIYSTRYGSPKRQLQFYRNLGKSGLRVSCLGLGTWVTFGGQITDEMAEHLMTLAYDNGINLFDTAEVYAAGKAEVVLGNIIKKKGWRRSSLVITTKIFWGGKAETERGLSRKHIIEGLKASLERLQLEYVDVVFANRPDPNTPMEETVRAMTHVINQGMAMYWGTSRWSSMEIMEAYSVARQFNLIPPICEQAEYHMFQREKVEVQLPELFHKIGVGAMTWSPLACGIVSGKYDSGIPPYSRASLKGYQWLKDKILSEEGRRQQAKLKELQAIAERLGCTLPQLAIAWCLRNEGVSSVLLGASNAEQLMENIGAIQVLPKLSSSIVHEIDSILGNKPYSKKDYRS
Muscarinic acetylcholine receptor M4 (Homo sapiens), sequence (P08173 whole entry, looked up): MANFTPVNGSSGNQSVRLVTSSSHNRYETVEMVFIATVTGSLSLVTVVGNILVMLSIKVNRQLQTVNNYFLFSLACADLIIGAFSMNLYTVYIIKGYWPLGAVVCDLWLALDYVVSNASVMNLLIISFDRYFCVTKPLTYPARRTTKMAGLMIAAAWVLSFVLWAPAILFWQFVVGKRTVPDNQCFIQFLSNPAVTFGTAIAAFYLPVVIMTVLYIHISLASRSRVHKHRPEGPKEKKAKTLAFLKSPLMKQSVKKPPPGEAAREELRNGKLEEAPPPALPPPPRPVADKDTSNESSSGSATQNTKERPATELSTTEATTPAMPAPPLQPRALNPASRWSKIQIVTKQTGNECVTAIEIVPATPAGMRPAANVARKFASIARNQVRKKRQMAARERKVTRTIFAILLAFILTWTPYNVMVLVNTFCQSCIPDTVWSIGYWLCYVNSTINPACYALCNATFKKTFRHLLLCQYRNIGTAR
Dual specificity protein phosphatase 6 (Homo sapiens), sequence (Q16828 whole entry, looked up): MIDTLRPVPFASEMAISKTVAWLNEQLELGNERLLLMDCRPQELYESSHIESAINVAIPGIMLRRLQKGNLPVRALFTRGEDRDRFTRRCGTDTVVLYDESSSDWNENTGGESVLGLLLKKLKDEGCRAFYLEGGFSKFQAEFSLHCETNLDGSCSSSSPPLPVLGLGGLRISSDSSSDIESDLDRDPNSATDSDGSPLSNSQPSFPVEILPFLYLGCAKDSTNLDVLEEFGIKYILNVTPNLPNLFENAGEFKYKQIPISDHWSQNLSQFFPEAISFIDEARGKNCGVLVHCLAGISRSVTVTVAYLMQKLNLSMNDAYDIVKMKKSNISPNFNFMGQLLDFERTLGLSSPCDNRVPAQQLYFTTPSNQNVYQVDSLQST

What is called inhibition is the drop in the measured response relative to a control, in per cent. Turning to `CC1(C)Cc2c(C#N)c(SCc3nc4ccccc4[nH]3)nc(N3CCOCC3)c2CO1`, the cell count in test [1] is 464. The inhibition in test [1] is -6.9% (inactive); in test [2], -111% (inactive); in [4] it was 3.97% (inactive); in test [9], -18.5% (inactive). The compound also returned a nuclei count in test [2] of 99.1%. Moreover, the z-score in test [3] (setting [10]) was -1.63; in test [3] (setting [11]), 0.58; in [3] (setting [12]), -0.0845. In addition, the fluorescence slope in test [5] is -0.39 (inactive); in test [7], 0.00539 (inactive). For the same compound, in test [6], the NADPH fluorescence slope was 1.4e-05 (inactive). Further, the outcome in test [8] was inactive.

Take `CCn1c(SCC(=O)N2CCOCC2)nc2sc3c(c2c1=O)CCCC3`: the cell count in test [1] is 577. The inhibition in [1] was -9.8% (inactive); in [2], -55% (inactive); in [4], -8.59% (inactive); in test [9], 13.7% (inactive). This compound gave a nuclei count in [2] of 122%. Moreover, the z-score in [3] (setting [10]) was -0.0545; in [3] (setting [11]) it was -0.0901; in test [3] (setting [12]), 0.641. The fluorescence slope in [5] was -0.463 (inactive); in test [7], 0.0048 (inactive). Moreover, the NADPH fluorescence slope in test [6] was -0.000111 (inactive). Also, in test [8], the outcome was inactive.

On to `CCOc1ccc(S(=O)(=O)N(C)CCO)cc1-c1nc2c(C(C)(C)C)nn(C)c2c(=O)[nH]1`, for which the cell count in test [1] came to 637. The inhibition in test [1] is 4.6% (inactive); in [2], -94.9% (inactive); in [4], 1.12% (inactive); in test [9], 8.59% (inactive). This compound also registered a nuclei count in test [2] of 165%. In addition, the z-score is 0.365 in test [3] (setting [10]), 1.27 in [3] (setting [11]) and -0.248 in test [3] (setting [12]). In addition, the fluorescence slope in test [5] is -0.484 (inactive); in [7] it was 0.00687 (inactive). In [6], the NADPH fluorescence slope is -3.4e-05 (inactive). Besides, in [8], the result was inactive.

As for `O=C(CN1C2=NCCN2c2ccccc21)N1CCOCC1`, the cell count in test [1] came to 629. The inhibition was 11% (inactive) in test [1], -7.9% (inactive) in test [2], -7.67% (inactive) in [4] and -8.14% (inactive) in [9]. In [2], this compound displayed a nuclei count of 115%. Also, the z-score in test [3] (setting [10]) is 0.036; in test [3] (setting [11]), -0.429; in test [3] (setting [12]), -0.703. Also, the values for the fluorescence slope in test [5] and in [7] were -0.447 (inactive) and 0.00508 (inactive), respectively. Also, in test [6], the NADPH fluorescence slope is -4.9e-05 (inactive). Further, the call in test [8] was inactive.

Regarding `Cc1csc(SCCn2c(Br)nc3c2c(=O)[nH]c(=O)n3C)n1`, the cell count in [1] is 541. Moreover, the inhibition in test [1] is -22.3% (inactive); in [2], -35.3% (inactive); in test [4], -12.6% (inactive); in test [9], 31.8% (inactive). The nuclei count in test [2] amounted to 180%. The z-score in test [3] (setting [10]) was 0.452; in test [3] (setting [11]) it was 0.745; in [3] (setting [12]) it was 0.738. The fluorescence slope is -0.409 (inactive) in [5] and 0.00514 (inactive) in [7]. Also, the NADPH fluorescence slope in test [6] is -4.5e-05 (inactive). Besides, the compound was classed as inactive in test [8].

In the case of `CCOC(=O)c1c(-c2cccs2)csc1NC(=O)c1ccncc1`, the cell count in [1] was determined as 469. Also, the inhibition was -0.7% (inactive) in [1], -21.4% (inactive) in [2], 4.37% (inactive) in test [4] and 12.5% (inactive) in [9]. In test [2], this compound displayed a nuclei count of 128%. The z-score in [3] (setting [10]) was 0.172; in [3] (setting [11]) it was 0.303; in test [3] (setting [12]) it was -0.644. Besides, the fluorescence slope was -0.308 (inactive) in test [5] and 0.00693 (inactive) in test [7]. Moreover, the NADPH fluorescence slope in test [6] was -2.8e-05 (inactive). In test [8], the call was inactive.

Regarding `O=C(Nc1nnc(SCc2ccccc2F)s1)c1ccco1`, the cell count in test [1] worked out at 600. Moreover, the inhibition was -10.3% (inactive) in test [1], -62.9% (inactive) in test [2], 5.35% (inactive) in [4] and 39.5% (inactive) in test [9]. The compound also gave a nuclei count in [2] of 109%. The figures for the z-score in test [3] (setting [10]), in test [3] (setting [11]) and in test [3] (setting [12]) were -0.259, -0.419 and -0.101, respectively. Further, the fluorescence slope is -0.502 (inactive) in test [5] and 0.00604 (inactive) in [7]. The NADPH fluorescence slope in test [6] is -5.2e-05 (inactive). The compound was called inactive in test [8].

Regarding `COc1ccccc1NC(=O)c1c(C)cc(=O)oc1C`, the cell count in test [1] is 601. Also, the inhibition was -14.3% (inactive) in test [1], 35.3% (inactive) in [2], -4.59% (inactive) in test [4] and 17.9% (inactive) in [9]. This compound gave a nuclei count in [2] of 145%. The z-score in test [3] (setting [10]) is -0.227; in test [3] (setting [11]), -0.0987; in [3] (setting [12]) it was -0.0601. Besides, the fluorescence slope was -0.409 (inactive) in test [5] and 0.00639 (inactive) in [7]. The NADPH fluorescence slope in test [6] is -3e-05 (inactive). Besides, in test [8], the outcome was inactive.

As for `CCC1(C)Cc2c(sc(NC(=O)CCC(=O)O)c2C#N)CO1` (centres undefined), the cell count in test [1] came out at 525. Besides, the inhibition in test [1] was -3.4% (inactive); in test [2], -47% (inactive); in [4] it was 9.91% (inactive); in test [9], -2.53% (inactive). The nuclei count in [2] is 165%. For the same compound, the z-score is 1.02 in [3] (setting [10]), 0.907 in test [3] (setting [11]) and 0.102 in [3] (setting [12]). Besides, the fluorescence slope in test [5] was -0.382 (inactive); in test [7], 0.00482 (inactive). The NADPH fluorescence slope in test [6] is -5.7e-05 (inactive). Moreover, the compound was called inactive in test [8].

On to `CCSC1=C(C#N)C(c2cccs2)C(C(=O)OC)=C(C)N1` (centres undefined), for which the cell count in [1] was 704. Further, the inhibition in test [1] was -1% (inactive); in [2], -26.7% (inactive); in [4], 2.46% (inactive); in [9], -1.08% (inactive). Also, in test [2], the nuclei count amounted to 161%. In addition, the z-score in test [3] (setting [10]) was 1.09; in [3] (setting [11]) it was -0.139; in test [3] (setting [12]), -1.35. In addition, the fluorescence slope is -0.442 (inactive) in [5] and 0.00541 (inactive) in test [7]. In addition, in test [6], the NADPH fluorescence slope was -5.3e-05 (inactive). Moreover, the result in test [8] was inactive.

On to `Cc1ccc(S(=O)(=O)N(CC(O)CN(C)C)c2ccccc2)cc1` (centres undefined), for which the cell count in [1] came out at 534. The inhibition in [1] was -13.1% (inactive); in [2] it was -98.3% (inactive); in test [4] it was -6.59% (inactive); in test [9], 2.93% (inactive). The compound further yielded a nuclei count in test [2] of 180%. Moreover, the z-score is 0.563 in [3] (setting [10]), -0.408 in test [3] (setting [11]) and -0.341 in test [3] (setting [12]). For the same compound, the fluorescence slope in test [5] is -0.412 (inactive); in test [7] it was 0.00541 (inactive). Also, in test [6], the NADPH fluorescence slope was -7e-05 (inactive). In addition, the compound was classed as inactive in [8].

Consider `CCOC(=O)CNC(=O)CNC(=O)c1ccc(OC)cc1`, for which, in [1], the cell count turned out to be 394. The inhibition in [1] was -0.5% (inactive); in test [2], 6.4% (inactive); in test [4] it was 17.4% (inactive); in test [9], 23.5% (inactive). The same compound had a nuclei count in [2] of 82.7%. Moreover, the z-score is 0.162 in [3] (setting [10]), 0.31 in [3] (setting [11]) and 1.25 in test [3] (setting [12]). The fluorescence slope in test [5] is -0.447 (inactive); in [7] it was 0.0051 (inactive). The NADPH fluorescence slope in [6] is -5.5e-05 (inactive). For the same compound, the result in [8] was inactive.

On to `CCOC(=O)c1[nH]c2ccccc2c1N=C(C)N(CC)CC`, for which, in [1], the cell count came to 643. Also, the inhibition was -7% (inactive) in [1], -113% (inactive) in test [2], 11.9% (inactive) in test [4] and -5.79% (inactive) in test [9]. Besides, the nuclei count in test [2] turned out to be 160%. Also, the values for the z-score in test [3] (setting [10]), in test [3] (setting [11]) and in test [3] (setting [12]) were -1.18, 2.66 and 0.345, respectively. Also, the fluorescence slope in test [5] is -0.521 (inactive); in [7], 0.00643 (inactive). For the same compound, in test [6], the NADPH fluorescence slope is -3.5e-05 (inactive). The compound was classed as inactive in [8].
